Results published in article PMC10993246 (ACS Omega, 2024).
Residues, ends and D or L forms follow the SMILES beside them.

Key:
L929 cells = test: Cell proliferation / cytotoxicity MTT assay; type: cell-based; settings: 48 h; for toxicity toward the cells: L929 cells, 10, 25, 50 and 100 μM, IC50 values could not be calculated
How it was run: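 L929 cells were seeded at 0.5 × 10^4 cells per well and held 24 h in complete medium. Fluorescein-labelled and unlabelled test peptides were then added at 10, 25, 50 and 100 μM for 48 h. MTT was applied for 4 h at 37 °C in the dark, formazan was dissolved in DMSO, and A570 was read. % viability = treated/untreated absorbance; mean ± SD; two-way ANOVA.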

[1] = test system: mouse fibroblast 3T3 cells; settings: cell fixation conditions, ref 36 (Rhee et al.); cited from earlier work
3T3 cells = test: Membrane penetrability, fixed cells, fluorescence and confocal microscopy; type: cell-based, mouse; settings: fixed 3T3 cells, 50 μM in PBS, 6 h, 4 °C, confocal microscopy
[2] = ref 43 (Futaki et al.); cited from earlier work

Molecule	toxicity toward the cells (L929 cells)	cellular viability at 25 and 50 μM compared to 10 μM (L929 cells; L929 cells)	localization of CPPs [2]	further results
CC(C)C[C@H](NC(=O)[C@H](CO)NC(=O)CNC(=O)[C@@H](N)C(C)C)C(=O)N[C@@H](CCCNC(=N)N)C(=O)O [VGSLR] (H-VGSLR-OH)	did not show any significant toxicity	increased progressively	–	–
CSIPPEVKFNPFVYLI [C105Y]	–	–	–	localization of the fluorescent-tagged peptide [1]: enriched fluorescence signal in the nucleus in addition to being present in the cytoplasm
FITC-VGSLR	does not show any toxicity	increased progressively	–	cell proliferation compared to the untreated cells (L929 cells; L929 cells, 50 μM, absorbance 570 nm, p < 0.0001): higher proliferation; cell viability at 100 μM (L929 cells; L929 cells, 100 μM): reduced viability; subcellular localization (3T3 cells): localization of the peptide at the nucleus was more than that in the cytoplasm
GRRRRRRRRRPPQ [R9-TAT]	–	–	in both the cytoplasm and nucleus	–
Tat-(48–60): CPP reported by Futaki et al. (GRKKRRQRRRAHQ; UniProt P04608 48-60, looked up, fragment)	–	–	in both the cytoplasm and nucleus	–
